Screening results as filed in PubChem.
Hep lipid drop: hepatic lipid droplet formation modulation; 0.4% of 240,000 active; AID 1656; inhibition, % at 6.5 µM; AML12 mouse hepatocytes, oleate lipid droplets, BODIPY imaging;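 active = lipid droplet intensity inhibited by at least 50%, with more than 500 cells counted; inconclusive = wells with under 300 cells, treated as cytotoxic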
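Assay system: AML12 hepatocytes (mouse); Probe or stimulus: oleic acid at 100 µM to induce lipid droplet formation; Dosing: compound at 6.5 µM only; Schedule: compound with oleate, overnight; Detection: fluorescence imaging, 20x objective, two fields per well; Measure: % inhibition of lipid droplet signal.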
CR mimetic SO: caloric restriction mimetics inhibiting age-related superoxide in yeast; AID 2690; superoxide response (% of plate mean), % at 10 µM; S. cerevisiae aged cells, superoxide DHE fluorescence; stronger effect = lower value; 0.18% of 330,000 active;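 active = superoxide response under a set limit, about three screen SD below normal, cut at about 65% in these data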;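 note: yeast aged for seven days with compound at 30 °C before DHE staining; 100% = average MFI of all compound-treated wells on the plate with controls excluded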
SR-BI DiI-HDL act: activators of SR-BI mediated HDL lipid uptake | CHO ldlA[mSR-BI] cells, DiI-HDL uptake fluorescence, 3 h; 100 = double the neutral-control signal | activation, % at 12.5 µM | 0.096% of 320,000 active | AID 504775;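 active = mean replicate activation of at least 60% and every replicate at or above 60%; inconclusive = mean or all-replicate condition met, but not both; inactive = mean below 60% and not all replicates reaching 60%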;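 note: 0% = median plate neutral-control signal and 100% = twice that signal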
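Material: SR-BI-overexpressing, LDLR-lacking CHO cells | Dosing: Single compound concentration, delivered by pin transfer | Probe or stimulus: Labelled HDL, 10 µg/mL | Signal: Bottom-read cell fluorescence after medium removal, ex 550/em 595 nm | Schedule: 3 h, 37 °C | Evaluation: HDL uptake via cellular fluorescence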
AHR act: activates the human aryl hydrocarbon receptor; activation, % at 5 µM; 2.5% of 320,000 active; P35869; AHR-responsive luciferase reporter cells, luminescence; in the data active = activation above about 47%;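 note: 0% = vehicle wells and 100% = reference agonist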
SMARCA2 act: activators of SMARCA2 function. activation, % at 9.1 µM. AID 652017. 1% of 370,000 active. MG213 cells, MMTV-luciferase reporter, dexamethasone, overnight; in the data active = activation above about 7.8%;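 note: 0% = vehicle wells and 100% = reference activator wells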
SR-BI HDL uptake: inhibitors of mouse SR-BI mediated HDL lipid uptake. ldlA[mSR-BI] CHO cells, DiI-HDL uptake fluorescence, 3 h. inhibition, % at 12.5 µM. 0.96% of 320,000 active. AID 488896;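 active = mean replicate inhibition of at least 70% and a set share of replicates each scoring 70 or more; inconclusive = meets just one of the two criteria; inactive = fails both criteria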;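 note: 0% = median of neutral control wells and 100% = median of positive control wells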
Target sequence (Q61009 whole entry, looked up): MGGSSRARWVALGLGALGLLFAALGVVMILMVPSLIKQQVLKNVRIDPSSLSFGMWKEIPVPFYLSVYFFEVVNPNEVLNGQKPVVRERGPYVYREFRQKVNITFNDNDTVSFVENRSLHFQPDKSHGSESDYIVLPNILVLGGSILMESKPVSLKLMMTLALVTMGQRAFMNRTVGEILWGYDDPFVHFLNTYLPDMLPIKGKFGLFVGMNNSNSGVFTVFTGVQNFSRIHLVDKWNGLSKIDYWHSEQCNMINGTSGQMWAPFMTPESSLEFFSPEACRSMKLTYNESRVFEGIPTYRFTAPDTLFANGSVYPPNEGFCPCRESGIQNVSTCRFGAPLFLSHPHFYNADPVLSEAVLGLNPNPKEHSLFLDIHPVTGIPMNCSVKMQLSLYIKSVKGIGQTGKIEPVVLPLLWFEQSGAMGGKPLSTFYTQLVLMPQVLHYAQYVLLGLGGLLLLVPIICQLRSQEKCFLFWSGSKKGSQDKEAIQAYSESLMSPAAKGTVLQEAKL
AHR act confirm: human AHR activation, confirmation; shares compounds with AHR act; human cells, AHR-responsive luciferase reporter, luminescence; activation, % at 9 µM; 87% of 2,300 active; AID 2845; in the data active = activation above about 49%;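 note: HepG2 hepatoma cells carrying a DRE-driven firefly luciferase reporter; 0% = vehicle wells and 100% = reference agonist wells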
PXR act counter: counter-screen for AHR activators: human PXR activators | shares compounds with AHR act | cell-based PXR reporter, luciferase luminescence | activation, % at 11.6 µM | 88% of 2,300 active | AID 434939; in the data active = activation above about 11%;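 note: human hepatoma DPX-2 cells expressing full-length human PXR; 0% = DMSO and 100% = reference agonist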
DiI quench: quenches DiI-HDL fluorescence, an SR-BI assay artifact; AC50, µM (titrated, usually from 35 µM), for the others: top-dose activity change, negative = quenching; 20% of 470 active; shares compounds with SR-BI HDL uptake; AID 540326; cell-free DiI-HDL fluorescence quenching, 30 min;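 active = quenching, a falling signal, with AC50 below a set limit tied to the top valid dose, actives reach about 32 µM in these data; inconclusive = no clear call, values can overlap the other calls; inactive = rising signal, and the rest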
SMARCA2 act conf: confirmation of SMARCA2 (BRM) function activators; MG213 cells, MMTV-luciferase with dexamethasone, luminescence, overnight; MG213 cells expressing E1A, Rb sequestered; DMSO wells 0%, reference activator 100%; shares compounds with SMARCA2 act; activation, % at 9.1 µM; 30% of 3,500 active; AID 652260;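 active = activation above its plate's cutoff, the mean activation of tested wells plus 3 SD, cut at about 7.9% in these data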
GAL4-VP16 Luc: activates GAL4-VP16 luciferase, flagging SMARCA2 activator hits. shares compounds with SMARCA2 act. HEK293 GAL4-VP16 pG5luc reporter, luciferase luminescence; scaled: DMSO wells 0%, SAHA wells 100%. activation, % at 9.1 µM. 41% of 3,500 active. AID 686939;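 active = activation above the solvent-only control well mean plus 3 SD, averaged across control plates, cut at about 5.2% in these data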
* marks the source's active call; other numbers are inactive results. Hits are enriched below; roughly 4.3% of the tested compounds scored in any of these assays.

Results for CCOc1ccccc1NC(=O)c1ccc(NC(=O)c2ccco2)cc1 ?
Hep lipid drop: -2; CR mimetic SO: 99; SR-BI DiI-HDL act: -51; AHR act: 24; SMARCA2 act: -1; SR-BI HDL uptake: 51

Results for Cc1ccc(C)c(NC(=O)c2cccc3c2-c2ccccc2C3=O)c1 ?
SMARCA2 act: 2

Results for CN(C)Cc1cc(C(C)(C)c2ccccc2)ccc1O ?
SR-BI DiI-HDL act: 1; SMARCA2 act: 3; SR-BI HDL uptake: -1

How did O=C(Nc1ccc(Cl)c(C(F)(F)F)c1)c1ccco1 do in these assays?
Hep lipid drop: -23; CR mimetic SO: 124; SR-BI DiI-HDL act: -12; AHR act: 82*; SMARCA2 act: 1; SR-BI HDL uptake: 12; AHR act confirm: 1; PXR act counter: 6

How did Cc1cccc(-c2nsc(SCC(=O)Nc3ccc4c(c3)OCO4)n2)c1 do in these assays?
Hep lipid drop: 15; CR mimetic SO: 101; SR-BI DiI-HDL act: -2; AHR act: 105*; SMARCA2 act: 9.7*; SR-BI HDL uptake: 2; AHR act confirm: 21; PXR act counter: 16*; SMARCA2 act conf: 2; GAL4-VP16 Luc: 1

How did Cc1cccc2c1ncc1c(=O)n(-c3ccccc3)[nH]c12 do in these assays?
Hep lipid drop: 22; CR mimetic SO: 106; SR-BI DiI-HDL act: -21; AHR act: 136*; SMARCA2 act: 12*; SR-BI HDL uptake: 21; AHR act confirm: 129*; PXR act counter: 32*; SMARCA2 act conf: 8; GAL4-VP16 Luc: 11*

Results for CCOC(=O)[C@]12CCCC=C1N(Cc1ccc(OC)cc1)C(=O)[C@@H]2CC(=O)NCc1cccc2ccccc12 ?
SMARCA2 act: -1

How did COc1ccc(N2C[C@@]3(O)CC[C@@H](O)[C@@H](OC)[C@@H]3[C@@](C)(O)[C@@H]2CC=C(C)C)cc1 do in these assays?
SMARCA2 act: -3

Results for Clc1ccc(-c2ccn[nH]2)cc1 ?
Hep lipid drop: -40; CR mimetic SO: 112; SR-BI DiI-HDL act: 0; AHR act: 7; SMARCA2 act: -2; SR-BI HDL uptake: 0

How did c1cn(CCCNc2ncnc3sc4c(c23)CCC4)cn1 do in these assays?
CR mimetic SO: 108; SR-BI DiI-HDL act: 3; AHR act: 128*; SMARCA2 act: -2; SR-BI HDL uptake: -3; AHR act confirm: 92*; PXR act counter: 18*

How did CCCCCCCCN1C(=O)[C@@H](CC(=O)N2CCCC2)C[C@@]2(C(=O)OC)C1=C[C@H](C(C)(C)C)O[C@@H]2C do in these assays?
SMARCA2 act: -5

What do the screens show for `CC1CC(C)CN(C(=O)C2CCN(c3cncnc3)CC2)C1` (stereo unspecified)?
SMARCA2 act: -5

What do the screens show for `Fc1ccc2nc3[nH]c4ccccc4c3nc2c1`?
CR mimetic SO: 88; SR-BI DiI-HDL act: -20; AHR act: 134*; SMARCA2 act: 13*; SR-BI HDL uptake: 20; AHR act confirm: 189*; PXR act counter: 21*; SMARCA2 act conf: 17*; GAL4-VP16 Luc: 13*

How did Cc1cc(=O)oc2cc(OCCCC[n+]3ccccc3)ccc12 do in these assays?
Hep lipid drop: 16; CR mimetic SO: 71; SR-BI DiI-HDL act: -16; AHR act: 2; SMARCA2 act: -2; SR-BI HDL uptake: 16

What do the screens show for `C/C=C/COC(=O)c1[nH]c2c(c1C)C(=O)CC(c1ccco1)C2` (stereo unspecified)?
Hep lipid drop: inconclusive; CR mimetic SO: 97; SR-BI DiI-HDL act: -78; AHR act: 116*; SMARCA2 act: -1; SR-BI HDL uptake: 78*; AHR act confirm: 41; PXR act counter: 197*; DiI quench: -7%

How did CCOC(=O)c1ccc(Nc2nc(C(=O)OCC)nc3ccccc23)cc1 do in these assays?
CR mimetic SO: 108; SR-BI DiI-HDL act: -46; AHR act: 5; SMARCA2 act: 1; SR-BI HDL uptake: 46

How did Nc1c(Br)cc2oc(-c3ccccc3)nc2c1Br do in these assays?
Hep lipid drop: -14; CR mimetic SO: 101; SR-BI DiI-HDL act: 0; AHR act: 84*; SMARCA2 act: 9.5*; SR-BI HDL uptake: 0; AHR act confirm: 134*; PXR act counter: 13*; SMARCA2 act conf: 12*; GAL4-VP16 Luc: 7.2*

How did COc1ccc(N2CC(C(=O)N3CCN(S(=O)(=O)c4ccc(F)c(F)c4)CC3)CC2=O)c(OC)c1 (stereo unspecified) do in these assays?
SR-BI DiI-HDL act: 4; SMARCA2 act: -2; SR-BI HDL uptake: -4; DiI quench: 6%

What do the screens show for `CCc1cc2c(nc1CC)CCCN2S(=O)(=O)c1ccc(C)cc1`?
SMARCA2 act: -5

Results for Cc1cc(C)nc(N/N=C/c2ccc(N3CCOCC3)cc2)n1 ?
Hep lipid drop: 1; CR mimetic SO: 97; SR-BI DiI-HDL act: -34; AHR act: 12; SMARCA2 act: -2; SR-BI HDL uptake: 34

What do the screens show for `O=C(Nc1cccc(-c2cn3c(n2)SCC3)c1)c1ccc2ccccc2n1`?
Hep lipid drop: 14; CR mimetic SO: 76; SR-BI DiI-HDL act: -76; AHR act: 94*; SMARCA2 act: 0; SR-BI HDL uptake: 76*; AHR act confirm: 54*; PXR act counter: 39*; DiI quench: -5%

What do the screens show for `COc1ccccc1CCn1cnc(-c2cccc(Br)c2)c1CC(C)C`?
SMARCA2 act: -8

What do the screens show for `COc1cc(NC(=O)C/C(C)=N/NC(=O)Cc2ccccc2)c(OC)cc1Cl`?
Hep lipid drop: -16; CR mimetic SO: 93; SR-BI DiI-HDL act: -66; AHR act: 147*; SMARCA2 act: -3; SR-BI HDL uptake: 66; AHR act confirm: 5; PXR act counter: 16*
